The list is not random: actives were taken first. Their share in the collection is about 1.4%.
GSK3B inh: blocks human GSK3beta kinase activity | activity score (negative = inhibition), % at 10 µM | 300,000 tested, 0.038% active | GST-GSK3beta kinase, ADP-Glo luminescence, 60 min; active compounds read low | P49841 | AID 2097;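 active = more than half of replicate wells score below -50%, meaning over 50% inhibition versus plate controls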;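 note: 0% = median DMSO wells and -100% = median GW8510 positive control wells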
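Test system: GST-tagged human GSK3beta kinase, cell-free; evaluation: activity score scaled between in-plate DMSO and GW8510 controls; measured by: ADP-Glo luminescence; incubation: 60 min reaction, RT; benchmarks: DMSO and 20 µM GW8510; reagent: peptide substrate plus 25 µM ATP (final); medium: Tris/MgCl2 kinase buffer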
CDK5 inh: inhibitors of human CDK5/p35 kinase; Q00535+Q15078; Recombinant CDK5/p35, ADP-Glo luminescence, 60 min; inhibition, % at 10 µM; 330,000 tested, 0.01% active;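 active = highest replicate inhibition of at least 50% and at least 75% of replicates reaching 50%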;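 note: plate controls were DMSO neutral control for no effect and GW8510 at 10 µM for full effect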
Target sequence (Q00535 whole entry, looked up): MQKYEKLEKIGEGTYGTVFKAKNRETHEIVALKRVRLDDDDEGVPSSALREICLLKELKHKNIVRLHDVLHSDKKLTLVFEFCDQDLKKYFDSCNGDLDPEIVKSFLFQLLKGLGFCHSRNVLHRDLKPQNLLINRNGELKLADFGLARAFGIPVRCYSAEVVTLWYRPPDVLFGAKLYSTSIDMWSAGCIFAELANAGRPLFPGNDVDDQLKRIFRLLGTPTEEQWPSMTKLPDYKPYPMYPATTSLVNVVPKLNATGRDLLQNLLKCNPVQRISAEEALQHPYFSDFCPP
Target sequence (Q15078 whole entry, looked up): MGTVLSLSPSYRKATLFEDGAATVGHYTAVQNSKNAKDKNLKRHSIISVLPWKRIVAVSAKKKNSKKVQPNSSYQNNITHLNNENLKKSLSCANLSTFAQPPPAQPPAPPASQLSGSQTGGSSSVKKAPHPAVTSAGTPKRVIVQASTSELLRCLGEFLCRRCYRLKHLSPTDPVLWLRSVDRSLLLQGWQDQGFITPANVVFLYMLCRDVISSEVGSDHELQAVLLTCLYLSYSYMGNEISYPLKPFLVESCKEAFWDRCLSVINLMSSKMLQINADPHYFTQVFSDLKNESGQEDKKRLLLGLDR
Env fusion inh: blocks HIV Env-driven cell-cell fusion; AID 651610; HeLa-JRFL Env/CEM21 cell fusion, luciferase; inhibition, % at 12.3 µM; 360,000 tested, 1.1% active;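 active = mean replicate inhibition score of at least 50 and every replicate individually at or above 50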;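 note: 0% = plate neutral controls and 100% = maraviroc near 300 nM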
STK33 kinase inh: human STK33 kinase inhibition; AID 2661; 320,000 tested, 0.073% active; purified STK33, MBP phosphorylation, ADP-Glo luminescence; Q9BYT3; inhibition, % at 10 µM;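 active = inhibition at or above 25%, using the most active replicate where run in duplicate; inactive = inhibition below 25%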
GSK3 alpha inh: human GSK-3 alpha kinase inhibition. ADP-Glo luminescence, 60 min. 320,000 tested, 0.1% active. inhibition, % at 10 µM;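 active = more than half of replicates show inhibition above 20%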;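 note: GST-tagged GSK-3 alpha with peptide substrate and 25 µM ATP; 0% = DMSO neutral wells and 100% = GW8510 positive control wells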
GSIS activator: GLuc luminescence reporter in INS-1E cells, primary screen for activators of glucose-dependent secretion of insulin; 370,000 tested, 0.61% active; activation, % at 16.6 µM; INS-1E GLuc reporter insulin secretion, 2-3 h;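 active = lowest replicate activation of at least 40%, so every replicate reaches that level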;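 note: 0% = median of neutral control wells and 100% = median of IBMX positive control wells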
The depositor's hits bear a star; . = no result given; [ ] = remark or other dose.

SMILES | GSK3B inh | CDK5 inh | Env fusion inh | STK33 kinase inh | GSK3 alpha inh | GSIS activator
O=C1/C(=C/c2cccs2)NC(=S)N1C1CC1 | 4 | 2 | -7 | 3 | -2 | 47*
COC(=O)C[C@H]1C=C[C@H](NC(=O)Cc2ccccc2)[C@@H](CO)O1 | . | . | -10 | . | . | 8
Cc1ccc(S(=O)(=O)N(C)C[C@H]2Oc3ccc(NC(=O)CCCCCC(=O)Nc4ccccc4N)cc3CC(=O)N([C@H](C)CO)C[C@H]2C)cc1 | . | . | 30[16.7 µM] | . | . | 17
COc1ccc(NC(=O)N(C)C[C@H]2Oc3ccc(NS(=O)(=O)c4ccc(OC)cc4)cc3CC(=O)N([C@H](C)CO)C[C@@H]2C)cc1 | . | . | 7[16.7 µM] | . | . | 0
COc1ccccc1NC(=O)N1C[C@@H](O)COC[C@H]2O[C@H](CC(=O)NCCc3ccccc3)CC[C@@H]21 | . | . | . | . | . | 12
CC(N)=Nc1ccc([N+](=O)[O-])cc1 | -5 | 0 | 9 | -2 | -4 | 15
CCCc1ccc(C#N)c(SC2CC(=O)N(c3ccc(OC)cc3)C2=O)n1 (configuration not stated) | 2 | 0 | -3 | 0 | -9 | 2
CCCC(=O)Nc1ccc2c(c1)OC[C@@H](C)N(Cc1ccncc1)C[C@H](C)[C@@H](OC)CN(C)C2=O | . | . | 8[16.7 µM] | . | . | 19
CCCCCCn1c(SCC(=O)OC)nc2c1c(=O)[nH]c(=O)n2C | 3 | 0 | 12 | -1 | -1 | .
COc1ccc2c3c([nH]c2c1)[C@@H](CO)N(C(=O)Nc1ccc(F)cc1)CC31CN(Cc2ccccc2OC)C1 | . | . | . | . | . | -13
O=C(CSC1=Nc2ccccc2C2=NC(Cc3c[nH]c4ccccc34)C(=O)N12)NC1CCCCC1 (configuration not stated) | -2 | -2 | 114* | -1 | 0 | .
Cc1cccc(C(=O)Oc2ccccc2C2C[C@]3(C)CC(=O)NC3N2C(=O)c2cccc(C)c2)c1 (some centres not stated) | 3 | -1 | 48* | 2 | -2 | .
COc1cc(C)c(C)cc1S(=O)(=O)N1CCCCC1c1cccnc1 (configuration not stated) | 0 | 0 | . | 0 | 1 | 57*
CCCn1nc(NC(=O)c2ccco2)c2cc3ccccc3nc21 | -3 | -2 | -90 | 1 | 1 | 45*
C/C=C/c1cnc2c(c1)C(=O)N([C@@H](C)CO)C[C@H](C)[C@@H](CN(C)Cc1cccc(C(=O)O)c1)O2 | . | . | . | . | . | 16
O=C(NCCc1ccccc1)C1CCN(c2nc3ccccc3o2)CC1 | 0 | 0 | . | -1 | . | 6
COc1ccc(S(=O)(=O)N2CCCCC2)cc1NC(=O)Cc1sc(C)nc1-c1ccc(F)cc1 | 2 | 2 | 80* | . | . | -38
COCCN1Cc2cccc(C(=O)NCc3ccccc3OC)c2C1=O | -5 | -1 | . | 0 | 2 | 55*
Cc1nc(N2CCN(C(=O)COc3ccccc3)CC2)c2c(C)c(C)sc2n1 | -3 | 0 | 61* | 13 | 3 | .
C[C@@H]1CN([C@@H](C)CO)S(=O)(=O)c2ccc(-c3ccc(C(=O)N(C)C)cc3)cc2O[C@@H]1CN(C)C(=O)C1CCC1 | . | . | . | . | . | 21
Clc1ccccc1/C=C/c1ccnc2ccccc12 | -2 | 1 | -18 | -2 | 0 | 9
CN(C)c1nc(=NCc2cccs2)ss1 | . | 0 | -29 | . | . | 72*
O=C(Nc1nc2ccc(F)cc2s1)C1=COCCO1 | -13 | 1 | -23 | 7 | 8 | 5
CCOc1ccc(CCn2c(-c3ccco3)nc3ccccc3c2=O)cc1OCC | 1 | 1 | 62* | 0 | -1 | .
Nc1nonc1-n1nnc(C(=O)N/N=C/c2ccc(O)cc2)c1CN1CCCCCC1 | -64* | -1 | -56 | 0 | 83* | -1
SMILES | GSK3B inh | CDK5 inh | Env fusion inh | STK33 kinase inh | GSK3 alpha inh | GSIS activator
CC(C)CNC(=O)c1ccccc1SCC(=O)NC12CC3CC(CC(C3)C1)C2 | 2 | 1 | 64* | -1 | 0 | -10
CO[C@@H]1CN(C)C(=O)c2ccc(NC(=O)C3CCOCC3)cc2OC[C@H](C)NC[C@H]1C | . | . | -9[16.7 µM] | . | . | 4
CO[C@H]1CN(C)C(=O)c2ccc(NC(=O)C3CC3)cc2OC[C@H](C)N(C(=O)c2cnccn2)C[C@@H]1C | . | . | -11[16.7 µM] | . | . | -5
COc1ccc(C(CCNCc2ccc(N(C)C)cc2)C(C)C)cc1 (configuration not stated) | -6 | 0 | 65* | -1 | 2 | .
CCC1(C)Cc2ccccc2-c2nc(SCC(N)=O)[nH]c(=O)c21 (configuration not stated) | 2 | -2 | 3 | 1 | 0 | 18
C[C@H](CO)N1C[C@H](C)[C@H](CN(C)S(=O)(=O)c2cccs2)Oc2ccc(NC(=O)Nc3ccc4c(c3)OCO4)cc2CC1=O | . | 1 | 99* | -1 | -1 | -43
CCOc1ccc(CCNC(=O)COC(=O)c2ccccc2O)cc1OCC | -1 | -3 | -16 | -1 | -3 | 14
CCOC(=O)C1=C(CSc2nc3ccccc3s2)NC(=O)NC1c1cc(C)ccc1C (configuration not stated) | 1 | 2 | . | 0 | 0 | .
CC(=O)N[C@@H]1CC[C@H](CCNC(=O)C2CCCCC2)O[C@H]1CO | . | . | . | . | . | 12
Cc1ccc(S(=O)(=O)N(C)C[C@H]2Oc3ncc(Br)cc3C(=O)N([C@@H](C)CO)C[C@H]2C)cc1 | . | . | 23[16.7 µM] | . | . | 23
CCN(CC)c1c(-c2ccccc2)c2cc(C)ccc2[nH]c1=O | 1 | -2 | 68* | . | . | 9
Cc1ccc(S(=O)(=O)N2C[C@H]3[C@H]4C(=O)N(C5CCCCC5)C(=O)[C@H]4CC(=O)[C@H]3[C@@H]2c2ccccc2F)cc1 | . | . | 65* | . | . | -7
COCC(=O)Nc1ccc2c(c1)C(=O)N(C)C[C@@H](OC)[C@H](C)CN(C(C)=O)[C@H](C)CO2 | . | . | 85*[16.7 µM] | . | . | 4
Cc1noc(C)c1NC(=O)Nc1ccc2c(c1)CC(=O)N([C@H](C)CO)C[C@@H](C)[C@@H](CN(C)Cc1ccc(Cl)c(Cl)c1)O2 | . | . | . | . | . | -10
CCOc1ncccc1C(=O)Nc1ccc(S(=O)(=O)Nc2nccs2)cc1 | 0 | 1 | 5 | 8 | 0 | 86*
C[C@@H]1CN([C@H](C)CO)C(=O)c2cc(NS(=O)(=O)c3ccc(Cl)cc3)ccc2O[C@H]1CN(C)C(=O)Nc1ccccc1 | . | . | 11[16.7 µM] | . | . | -2
COc1ccc2c3c([nH]c2c1)[C@@H](CO)N(Cc1ccccc1)CC31CCN(S(C)(=O)=O)CC1 | . | . | . | . | . | 14
CN(C)C(=O)C[C@@H]1C[C@H]2c3cc(NS(=O)(=O)c4ccc(F)cc4)ccc3O[C@H]2[C@H](CO)O1 | . | . | 90*[16.7 µM] | . | . | -2
CN1c2ccc(Br)cc2[C@@H]2[C@@H](CCN2C(=O)Nc2cc(F)ccc2F)[C@@H]1CO | . | . | . | . | . | -13
